Results published in ChEMBL document CHEMBL3046803, “Synthesis and insecticidal activities of novel anthranilic diamides containing acylthiourea and acylurea” (2012).
In brackets after ≈: the same amount, converted by molar mass. Activity calls are given as the source filed them. The calls are words filed in the database; no cut-off is given here.

Columns and labels:
[1] = target: Voltage-dependent L-type calcium channel, putative (Pediculus humanus subsp. corporis) (UniProt E0VY79); experiment: Inhibition of voltage-dependent L-type calcium channel in Spodoptera exigua neurons assessed as peak calcium current at 0.1 mM measured 10 min post dose by electrophysiology method (reference value: 85.44 +/- 1.14%); set-up: scale not given: the % may be the effect or the level left
Sequence of Voltage-dependent L-type calcium channel, putative (Pediculus humanus subsp. corporis) (E0VY79 as listed by the source): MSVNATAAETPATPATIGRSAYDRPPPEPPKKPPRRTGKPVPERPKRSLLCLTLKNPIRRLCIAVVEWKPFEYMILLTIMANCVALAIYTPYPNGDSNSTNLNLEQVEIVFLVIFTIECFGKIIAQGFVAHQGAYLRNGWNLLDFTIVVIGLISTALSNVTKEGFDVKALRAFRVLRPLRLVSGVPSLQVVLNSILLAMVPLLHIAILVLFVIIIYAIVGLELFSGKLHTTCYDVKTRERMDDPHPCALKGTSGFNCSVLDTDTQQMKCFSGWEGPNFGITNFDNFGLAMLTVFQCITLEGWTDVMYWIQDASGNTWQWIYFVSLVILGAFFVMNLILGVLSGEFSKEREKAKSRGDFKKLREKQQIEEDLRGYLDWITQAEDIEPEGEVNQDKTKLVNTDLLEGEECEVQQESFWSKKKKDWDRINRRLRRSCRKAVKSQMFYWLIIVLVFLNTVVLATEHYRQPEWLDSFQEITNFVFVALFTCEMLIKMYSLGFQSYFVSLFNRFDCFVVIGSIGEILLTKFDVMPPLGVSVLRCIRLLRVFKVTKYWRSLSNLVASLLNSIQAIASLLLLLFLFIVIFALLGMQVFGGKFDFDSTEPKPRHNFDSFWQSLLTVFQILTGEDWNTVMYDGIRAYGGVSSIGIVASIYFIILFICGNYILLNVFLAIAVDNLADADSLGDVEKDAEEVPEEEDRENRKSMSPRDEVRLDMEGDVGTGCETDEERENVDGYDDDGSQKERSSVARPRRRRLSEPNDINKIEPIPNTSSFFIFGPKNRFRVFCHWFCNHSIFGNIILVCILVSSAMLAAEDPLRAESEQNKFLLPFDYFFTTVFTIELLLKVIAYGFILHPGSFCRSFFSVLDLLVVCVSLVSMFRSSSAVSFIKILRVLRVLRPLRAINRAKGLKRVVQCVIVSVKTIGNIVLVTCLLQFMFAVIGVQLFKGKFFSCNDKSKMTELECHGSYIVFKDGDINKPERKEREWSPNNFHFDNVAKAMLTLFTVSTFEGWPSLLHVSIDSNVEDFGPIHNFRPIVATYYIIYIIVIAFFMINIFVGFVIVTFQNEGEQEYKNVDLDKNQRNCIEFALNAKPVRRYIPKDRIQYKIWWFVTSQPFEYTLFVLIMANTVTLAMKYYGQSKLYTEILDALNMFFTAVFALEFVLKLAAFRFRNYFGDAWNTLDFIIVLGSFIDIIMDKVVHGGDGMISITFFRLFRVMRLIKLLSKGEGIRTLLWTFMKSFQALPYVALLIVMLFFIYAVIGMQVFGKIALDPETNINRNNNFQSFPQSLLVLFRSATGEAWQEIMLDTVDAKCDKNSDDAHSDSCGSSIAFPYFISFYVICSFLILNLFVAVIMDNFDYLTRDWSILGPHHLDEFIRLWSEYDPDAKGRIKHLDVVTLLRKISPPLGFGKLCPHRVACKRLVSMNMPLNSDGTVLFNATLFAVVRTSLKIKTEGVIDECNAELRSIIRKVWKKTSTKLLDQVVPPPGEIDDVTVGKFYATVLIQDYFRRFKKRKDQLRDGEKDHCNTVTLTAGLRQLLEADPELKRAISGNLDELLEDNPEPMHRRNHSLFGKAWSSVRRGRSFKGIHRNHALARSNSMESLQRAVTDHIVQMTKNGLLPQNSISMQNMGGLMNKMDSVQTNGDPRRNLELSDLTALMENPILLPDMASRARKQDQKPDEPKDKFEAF

[2] = test system: Culex pipiens pallens; experiment: Insecticidal activity against Culex pipiens pallens (mosquito) fourth-instar larvae assessed as larvicidal activity at 1 mg/L measured 3 days post dose; assay type: functional
How it was run: (§1)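 Mosquito larvicidal test: compounds were dissolved in acetone and diluted with distilled water to the test concentrations.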

[3] = test system: Plutella xylostella; experiment: Insecticidal activity against Plutella xylostella (diamondback moth) s-instar larvae infected in fresh cabbage leaves assessed as larvicidal activity at 1 mg/L measured 2 days post dose; assay type: functional
How it was run: (§2)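 Leaf-dip (spray) test: a 200 mg/L stock in DMF was diluted with distilled water. Cabbage leaf disks (6 × 2 cm) were sprayed for 3 s, dried, and placed individually in glass tubes. Each disk received 30 second-instar larvae. Mortality was scored at 2 days; triplicate.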

[4] = target: Voltage-dependent L-type calcium channel, putative (Pediculus humanus subsp. corporis) (UniProt E0VY79); experiment: Inhibition of voltage-dependent L-type calcium channel in Spodoptera exigua neurons assessed as peak calcium current at 0.1 mM measured 8 min post dose by electrophysiology method (reference value: 90.85 +/- 0.65%); set-up: scale not given: the % may be the effect or the level left
[5] = test system: Plutella xylostella; experiment: Insecticidal activity against Plutella xylostella (diamondback moth) s-instar larvae infected in fresh cabbage leaves assessed as larvicidal activity at 20 mg/L measured 2 days post dose; assay type: functional; how it was run: as §2
[6] = test system: Mythimna separata; experiment: Insecticidal activity against Mythimna separata (Oriental armyworm) fourth-instar larvae infected Zea mays leaves assessed as larvicidal activity at 100 mg/L measured 2 days post dose; assay type: functional
How it was run: (§3)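 Foliar application test: individual corn (Tangyu 10) leaves were placed on moistened filter paper in Petri dishes.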

[7] = target: Voltage-dependent L-type calcium channel, putative (Pediculus humanus subsp. corporis) (UniProt E0VY79); experiment: Inhibition of voltage-dependent L-type calcium channel in Spodoptera exigua neurons assessed as peak calcium current at 0.1 mM measured 1 min post dose by electrophysiology method (reference value: 104.47 +/- 2.33%); set-up: scale not given: the % may be the effect or the level left
[8] = test system: Plutella xylostella; experiment: Insecticidal activity against Plutella xylostella (diamondback moth) s-instar larvae infected in fresh cabbage leaves assessed as larvicidal activity at 0.1 mg/L measured 2 days post dose; assay type: functional; how it was run: as §2
[9] = target: Voltage-dependent L-type calcium channel, putative (Pediculus humanus subsp. corporis) (UniProt E0VY79); experiment: Inhibition of voltage-dependent L-type calcium channel in Spodoptera exigua neurons assessed as peak intracellular calcium level at 1000 mg/L measured 10 min post dose by calcium-imaging technique relative to initial untreated control; assay type: cell-based; set-up: scale not given: the % may be the effect or the level left
How it was run: (§4)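 S. exigua neurons were rinsed in physiological saline (pH 6.9). They were dye-loaded in the dark at 28 °C, either with 10 μM fluo-3-AM for 45 min in standard saline or with 5 μM fluo-5N for 5 h in EGTA Ca-free saline, then rinsed twice. [Ca²⁺]i was imaged on an inverted fluorescence microscope (40× oil, 488/530 nm) over 10 min. F/F₀ is relative to resting baseline; ≥6 repeats; mean ± SD.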

[10] = test system: Mythimna separata; experiment: Insecticidal activity against Mythimna separata (Oriental armyworm) fourth-instar larvae infected Zea mays leaves assessed as larvicidal activity at 200 mg/L measured 2 days post dose; assay type: functional; how it was run: as §3
[11] = test system: Plutella xylostella; experiment: Insecticidal activity against Plutella xylostella (diamondback moth) s-instar larvae infected in fresh cabbage leaves assessed as larvicidal activity measured 2 days post dose; assay type: functional; conditions: 48 h; how it was run: as §2
[12] = test system: Plutella xylostella; experiment: Insecticidal activity against Plutella xylostella (diamondback moth) s-instar larvae infected in fresh cabbage leaves assessed as larvicidal activity at 0.001 mg/L measured 2 days post dose; assay type: functional; how it was run: as §2
[13] = test system: Culex pipiens pallens; experiment: Insecticidal activity against Culex pipiens pallens (mosquito) fourth-instar larvae assessed as larvicidal activity at 0.5 mg/L measured 3 days post dose; assay type: functional; how it was run: as §1
[14] = test system: Mythimna separata; experiment: Insecticidal activity against Mythimna separata (Oriental armyworm) fourth-instar larvae infected Zea mays leaves assessed as larvicidal activity at 20 mg/L measured 2 days post dose; assay type: functional; how it was run: as §3
[15] = test system: Mythimna separata; experiment: Insecticidal activity against Mythimna separata (Oriental armyworm) fourth-instar larvae infected Zea mays leaves assessed as larvicidal activity at 5 mg/L measured 2 days post dose; assay type: functional; how it was run: as §3
[16] = test system: Mythimna separata; experiment: Insecticidal activity against Mythimna separata (Oriental armyworm) fourth-instar larvae infected Zea mays leaves assessed as larvicidal activity at 50 mg/L measured 2 days post dose; assay type: functional; how it was run: as §3
[17] = target: Voltage-dependent L-type calcium channel, putative (Pediculus humanus subsp. corporis) (UniProt E0VY79); experiment: Inhibition of voltage-dependent L-type calcium channel in Spodoptera exigua neurons assessed as peak calcium current at 0.1 mM measured 4 min post dose by electrophysiology method (reference value: 99.66 +/- 1.64%); set-up: scale not given: the % may be the effect or the level left
[18] = target: Voltage-dependent L-type calcium channel, putative (Pediculus humanus subsp. corporis) (UniProt E0VY79); experiment: Inhibition of voltage-dependent L-type calcium channel in Spodoptera exigua neurons assessed as peak calcium current at 0.1 mM measured 2 min post dose by electrophysiology method (reference value: 102.75 +/- 2.45%); set-up: scale not given: the % may be the effect or the level left
[19] = test system: Plutella xylostella; experiment: Insecticidal activity against Plutella xylostella (diamondback moth) s-instar larvae infected in fresh cabbage leaves assessed as larvicidal activity at 0.01 mg/L measured 2 days post dose; assay type: functional; how it was run: as §2
[20] = test system: Mythimna separata; experiment: Insecticidal activity against Mythimna separata (Oriental armyworm) fourth-instar larvae infected Zea mays leaves assessed as larvicidal activity at 10 mg/L measured 2 days post dose; assay type: functional; how it was run: as §3
[21] = target: Voltage-dependent L-type calcium channel, putative (Pediculus humanus subsp. corporis) (UniProt E0VY79); experiment: Inhibition of voltage-dependent L-type calcium channel in Spodoptera exigua neurons assessed as peak calcium current at 0.1 mM measured 3 min post dose by electrophysiology method (reference value: 101.76 +/- 2.7%); set-up: scale not given: the % may be the effect or the level left
[22] = test system: Culex pipiens pallens; experiment: Insecticidal activity against Culex pipiens pallens (mosquito) fourth-instar larvae assessed as larvicidal activity at 2 mg/L measured 3 days post dose; assay type: functional; how it was run: as §1
[23] = target: Voltage-dependent L-type calcium channel, putative (Pediculus humanus subsp. corporis) (UniProt E0VY79); experiment: Inhibition of voltage-dependent L-type calcium channel in Spodoptera exigua neurons assessed as peak calcium current at 0.1 mM measured 5 min post dose by electrophysiology method (reference value: 98.06 +/- 1.01%); set-up: scale not given: the % may be the effect or the level left
[24] = target: Voltage-dependent L-type calcium channel, putative (Pediculus humanus subsp. corporis) (UniProt E0VY79); experiment: Inhibition of voltage-dependent L-type calcium channel in Spodoptera exigua neurons assessed as peak calcium current at 0.001 mM measured 5 min post dose by electrophysiology method (reference value: 98.06 +/- 1.01%); set-up: scale not given: the % may be the effect or the level left
[25] = target: Voltage-dependent L-type calcium channel, putative (Pediculus humanus subsp. corporis) (UniProt E0VY79); experiment: Inhibition of voltage-dependent L-type calcium channel in Spodoptera exigua neurons assessed as change in […] calcium level at 1000 mg/L measured 10 min post dose by calcium-imaging technique; how it was run: as §4
[26] = target: Voltage-dependent L-type calcium channel, putative (Pediculus humanus subsp. corporis) (UniProt E0VY79); experiment: Inhibition of voltage-dependent L-type calcium channel in Spodoptera exigua neurons assessed as change in peak calcium current at 0.001 mM at -70 mV holding potential measured 1 to 10 min post dose by electrophysiology method
[27] = target: Voltage-dependent L-type calcium channel, putative (Pediculus humanus subsp. corporis) (UniProt E0VY79); experiment: Inhibition of voltage-dependent L-type calcium channel in Spodoptera exigua neurons assessed as increase in intracellular calcium level at 1000 mg/L measured 10 min post dose by calcium-imaging technique; assay type: cell-based; how it was run: as §4
[28] = target: Voltage-dependent L-type calcium channel, putative (Pediculus humanus subsp. corporis) (UniProt E0VY79); experiment: Inhibition of voltage-dependent L-type calcium channel in Spodoptera exigua neurons assessed as peak calcium current at 0.1 mM at -70 mV holding potential measured 5 min post dose by electrophysiology method
[29] = target: Voltage-dependent L-type calcium channel, putative (Pediculus humanus subsp. corporis) (UniProt E0VY79); experiment: Inhibition of voltage-dependent L-type calcium channel in Spodoptera exigua neurons assessed as peak calcium current at 0.001 mM measured 4 min post dose by electrophysiology method (reference value: 99.66 +/- 1.64%); set-up: scale not given: the % may be the effect or the level left
[30] = target: Voltage-dependent L-type calcium channel, putative (Pediculus humanus subsp. corporis) (UniProt E0VY79); experiment: Inhibition of voltage-dependent L-type calcium channel in Spodoptera exigua neurons assessed as peak calcium current at 0.001 mM measured 8 min post dose by electrophysiology method (reference value: 90.85 +/- 0.65%); set-up: scale not given: the % may be the effect or the level left
[31] = target: Voltage-dependent L-type calcium channel, putative (Pediculus humanus subsp. corporis) (UniProt E0VY79); experiment: Inhibition of voltage-dependent L-type calcium channel in Spodoptera exigua neurons assessed as peak calcium current at 0.1 mM at -70 mV holding potential measured 10 min post dose by electrophysiology method
[32] = target: Voltage-dependent L-type calcium channel, putative (Pediculus humanus subsp. corporis) (UniProt E0VY79); experiment: Inhibition of voltage-dependent L-type calcium channel in Spodoptera exigua neurons assessed as change in peak calcium current at 0.1 mM at -70 mV holding potential measured 1 min post dose by electrophysiology method
[33] = target: Voltage-dependent L-type calcium channel, putative (Pediculus humanus subsp. corporis) (UniProt E0VY79); experiment: Inhibition of voltage-dependent L-type calcium channel in Spodoptera exigua neurons assessed as peak calcium current at 0.001 mM measured 10 min post dose by electrophysiology method (reference value: 85.44 +/- 1.14%); set-up: scale not given: the % may be the effect or the level left
[34] = target: Voltage-dependent L-type calcium channel, putative (Pediculus humanus subsp. corporis) (UniProt E0VY79); experiment: Inhibition of voltage-dependent L-type calcium channel in Spodoptera exigua neurons assessed as peak calcium current at 0.001 mM measured 3 min post dose by electrophysiology method (reference value: 101.76 +/- 2.7%); set-up: scale not given: the % may be the effect or the level left
[35] = target: Ryanodien receptor (Spodoptera exigua) (UniProt H9CNL0); experiment: Inhibition of Ryanodine receptor in Spodoptera exigua neurons assessed as reduction in intracellular calcium level at 1000 mg/L pre-treated with 10 mg/ml heparin and 1 uM thapsigargin by calcium-imaging technique; assay type: cell-based
How it was run: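 Primary cultured S. exigua neurons were rinsed in saline, then loaded in the dark at 28 °C with 5 μM fluo-5N for 5 h in Ca-free saline (150 mM NaCl, 4 mM KCl, 2 mM MgCl₂, 2 mM EGTA, 10 mM HEPES, pH 6.9). They were treated with 10 mg/mL heparin for 20 min, then 1 μM thapsigargin for 10 min. Fluorescence was imaged (40× oil, 488/530 nm) and expressed as F/F₀.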

Row | SMILES | Activity [1] | Activity [4] | Activity [6] | Activity [7] | Activity [9] | Activity [10] | Activity [14] | Activity [15] | Activity [16] | Activity [17] | Activity [18] | Activity [20] | Activity [21] | Activity [22] | Activity [23] | other results
1 | CNC(=O)c1cc(Cl)cc(C)c1NC(=O)c1cc(Br)nn1-c1ncccc1Cl [CHLORANTRANILIPROLE] | 39.7% | 44.3% | 100% | 89.6% | 123% | 100% | 100% | 100% | 100% | 63.4% | 74% | 100% | 69.6% | 100% | 55.8% | Activity [2]: 100%; Activity [3]: 100%; Activity [5]: 100%; Activity [8]: 100%; LC50 [11]: 0.0123 ng/mL (≈ 0.0255 nM); Activity [12]: 100%; Activity [13]: 100%; Activity [19]: 100%
2 | Cc1cc(Cl)cc(C(=O)NC(C)C)c1NC(=S)NC(=O)c1cc(Cl)nn1-c1ncccc1Cl | 54.7% | 61% | 100% | 91.5% | 117% | 100% | 100% | 40% | 100% | 74.4% | 84.1% | 100% | 80.7% | 40% | 70.2% | Activity [24]: 84.4%; inhibition [25]: inactive; inhibition [26]: inactive; Activity [27]: Active; Activity [28]: -1.64 nanoampere; Activity [29]: 90.1%; Activity [30]: 81.2%; Activity [31]: -1.27 nanoampere; Activity [32]: 10 mV; Activity [33]: 74.6%; Activity [34]: 95.8%; inhibition [35]: Active
